Consider two molecules from ChEMBL document CHEMBL4017544 (J Med Chem, 2017).

Active and inactive are the calls of the source. The calls are words filed in the database; no cut-off is given here.

Data set [1] has as its target Kelch-like ECH-associated protein 1 (Homo sapiens) (UniProt Q14145). Nature of the data set: Inhibition of Keap1/Nrf2 (unknown origin) interaction transfected in HEK293 cells assessed as increase in nuclear to cytosolic Nfr2 ratio at 200 to 1000 nM after 48 hrs by Western blot analysis. Format: cell-based. Put shortly:
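HEK293 cells grown in high-glucose DMEM with 10% FBS were treated in triplicate at 200 or 1000 nM for 48 h. Nuclear and cytosolic Nrf2, HO-1 and cytoplasmic NQO1 were measured by western blot with specific antibodies, with TBP and β-actin among the probed proteins. The nuclear/cytosolic Nrf2 ratio was derived from these blots. Three independent experiments, mean ± SD.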
On the technique in general: A western blot detects proteins with antibodies after separation by electrophoresis.

Data set [2] has as its system Mus musculus. Nature of the data set: Renoprotective activity in db/db mouse assessed as reduction of fibrosis in glomeruli at 0.65 mg/kg, ip administered trice per week for 12 consecutive weeks measured at 11 weeks post dose by H/E-staining based microscopic analysis. Format: functional, organism-based. The procedure, abridged:
(§1)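 Male db/db mice, 8 weeks old, were randomized and dosed i.p. three times weekly for 12 weeks (vehicle: 5% Tween-80 in 0.9% saline; n = 6 per group). Kidneys were fixed in 4% PFA and paraffin-embedded. 5 μm sections were stained with HE, PAS or Masson's trichrome and examined at ×400.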

The nature of data set [3]: Drug level in Wistar rat kidney homogenates treated with 1-Hydroxyl-2-cyano-3-(4-(methyl-L-glutaminate-N5-yl)-benzyloxy)-12-oxo-oleana-2(3),9(11)-dien-28-oic Acid Methyl Ester assessed as GGT-mediated metabolite formation at 100 uM after 8 hrs by HPLC analysis. Format: ADME, tissue-based. The conditions noted are these: tissue homogenate. The procedure, abridged:
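Plasma, and kidney and liver homogenates in PBS, from three Wistar rats; substrate added at 100 μM at 37 °C; metabolite measured by HPLC every 60 min for 8 h; mean ± SD of three experiments.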

Data set [4] has as its system Mus musculus. Nature of the data set: Anti-diabetic nephropathic activity in db/db mouse assessed as reduction in urine albumin to creatinine ratio at 0.65 mg/kg, ip administered trice per week for 12 consecutive weeks measured at 24 hrs post 11 week administration. Format: functional, organism-based. The procedure, abridged: (§2)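 Male db/db mice, 8 weeks old, randomized; ip vehicle (5% Tween-80 in 0.9% saline) or drug three times weekly for 12 weeks, n = 6 per group. After 11 weeks, 24 h urine collected for volume, albumin and creatinine, with UACR calculated; blood then sampled for plasma BUN and uric acid. Mean ± SD, one-way ANOVA with Tukey test.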

The subject of data set [5] is Mus musculus. Kind of data set: Renoprotective activity in db/db mouse assessed as reduction in thickening of capillary walls in glomeruli at 0.65 mg/kg, ip administered trice per week for 12 consecutive weeks measured at 11 weeks post dose by H/E-staining based microscopic analysis. Format: functional, organism-based. The procedure, abridged:
as §1

For data set [6], the system named is Mus musculus. Nature of the data set: Renoprotective activity in db/db mouse assessed as […] in number of intraglomerular mesangial cells at 0.65 mg/kg, ip administered trice per week for 12 consecutive weeks measured at 11 weeks post dose by H/E-staining based microscopic analysis. Format: functional, organism-based. The procedure, abridged:
as §1

For data set [7], the system named is Mus musculus. Nature of the data set: Anti-diabetic nephropathic activity in db/db mouse assessed as reduction in plasma urea nitrogen levels at 0.65 mg/kg, ip administered trice per week for 12 consecutive weeks measured 11 weeks post dose. Format: functional, organism-based. Put shortly: as §2
Data set [8] deals with Mus musculus. Kind of data set: Anti-diabetic nephropathic activity in db/db mouse assessed as reduction in plasma creatinine levels at 0.65 mg/kg, ip administered trice per week for 12 consecutive weeks measured at 11 weeks post dose. Format: functional, organism-based.
The next data set concerns Kidney. Nature of the data set: In vivo drug metabolism in Sprague-Dawley rat assessed as CDDO-Me formation in kidney at 30 mg/kg, ip measured at 10 mins by LC-MS/MS analysis. Format: ADME, organism-based. Put shortly:
(§3)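 Rats given a single ip injection, 20 mg/kg (0.04 mmol) of CDDO-Me or 30 mg/kg (0.04 mmol) of the prodrug; heart, kidney and liver collected over time; parent compound and liberated CDDO-Me measured by LC-MS/MS.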

Data set [9] in a line: Drug level in Sprague-Dawley rat kidney at 30 mg/kg, ip measured at 10 mins by LC-MS/MS analysis. Format: ADME, organism-based. The settings on record: read-out: Drug uptake. The procedure, abridged:
as §3

Data set [10] is described as follows: Drug level in Sprague-Dawley rat heart at 30 mg/kg, ip measured at 90 mins by LC-MS/MS analysis. Format: ADME, organism-based. The settings on record: read-out: Drug uptake. Put shortly:
as §3

Data set [11] has as its system Mus musculus. Nature of the data set: Antidiabetic nephropathic activity in db/db mouse assessed as reduction in plasma creatinine levels at 1 to 2 mg/kg, ip administered thrice per week for 12 consecutive weeks measured at 11 weeks post dose. Format: functional, organism-based.
Data set [12] in a line: Drug level in Sprague-Dawley rat liver at 30 mg/kg, ip measured at 90 mins by LC-MS/MS analysis. The settings on record: read-out: Drug uptake. Format: ADME, organism-based. Put shortly:
as §3

In data set [13] the test system is Mus musculus. Nature of the data set: Renoprotective activity in db/db mouse assessed as reduction in fused podocytes at 1 to 2 mg/kg, ip administered trice per week for 12 consecutive weeks measured at 11 weeks post dose by TEM microscopic analysis. Format: functional, organism-based. The procedure, abridged: (§4)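 Male db/db mice (8 weeks old) were dosed i.p. three times weekly for 12 weeks in 5% Tween-80/0.9% saline, n = 6. Kidney tissue was fixed in 3% glutaraldehyde, cut into 80 nm ultrathin sections and examined by TEM. GBM thickness was measured at 30 random locations from three sections per kidney and averaged per mouse.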

The subject of data set [14] is Mus musculus. Kind of data set: Renoprotective activity in db/db mouse assessed as reduction in glomerular basement thickening at 1 to 2 mg/kg, ip administered trice per week for 12 consecutive weeks measured at 11 weeks post dose by TEM microscopic analysis. Format: functional, organism-based. Put shortly:
as §4

Chain of Kelch-like ECH-associated protein 1 (Homo sapiens) (Q14145 whole entry): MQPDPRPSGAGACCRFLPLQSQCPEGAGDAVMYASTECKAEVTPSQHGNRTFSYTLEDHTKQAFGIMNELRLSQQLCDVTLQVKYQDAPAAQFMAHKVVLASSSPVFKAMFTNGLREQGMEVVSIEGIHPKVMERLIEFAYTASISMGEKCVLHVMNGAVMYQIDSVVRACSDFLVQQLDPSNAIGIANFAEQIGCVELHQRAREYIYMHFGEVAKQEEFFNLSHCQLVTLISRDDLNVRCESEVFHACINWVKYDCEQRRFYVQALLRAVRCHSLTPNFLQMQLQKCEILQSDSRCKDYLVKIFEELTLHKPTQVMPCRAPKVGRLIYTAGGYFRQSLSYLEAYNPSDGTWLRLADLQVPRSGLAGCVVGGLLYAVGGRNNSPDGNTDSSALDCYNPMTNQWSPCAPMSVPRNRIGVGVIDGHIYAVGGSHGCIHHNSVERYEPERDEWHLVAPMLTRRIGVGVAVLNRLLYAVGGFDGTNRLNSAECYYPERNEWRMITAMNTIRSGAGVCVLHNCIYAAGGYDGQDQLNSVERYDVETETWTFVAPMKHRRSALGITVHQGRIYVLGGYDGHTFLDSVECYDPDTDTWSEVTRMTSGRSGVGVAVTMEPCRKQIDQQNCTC

With `COC(=O)[C@]12CCC(C)(C)C[C@H]1[C@H]1C(=O)C=C3[C@@]4(C)C=C(C#N)C(=O)C(C)(C)[C@@H]4CC[C@@]3(C)[C@]1(C)CC2` [BARDOXOLONE METHYL], the inhibition entry in [1] is “Active”. The result in the data set on Mus musculus [2], with Mus musculus [4], in the data set on Mus musculus [5], in the data set with Mus musculus [6], with Mus musculus [7] and in the data set with Mus musculus [8] was Active. The Drug metabolism result in data set [3] was “Metabolite_Detected”.

In the case of `COC(=O)[C@@H](N)CCC(=O)Nc1ccc(COC2=C(C#N)[C@H](O)[C@]3(C)C4=CC(=O)[C@@H]5[C@@H]6CC(C)(C)CC[C@]6(C(=O)OC)CC[C@@]5(C)[C@]4(C)CC[C@H]3C2(C)C)cc1`, the Drug metabolism in the data set with Kidney is 0.04 µg/g. In data set [9], the concentration at 10 min was 1230 ng/g. Also, the results for the concentration at 1.5 h in data set [10] and in data set [12] were 1310 ng/g and 6040 ng/g, respectively. Moreover, the outcome in the data set on Mus musculus [11], in the data set with Mus musculus [13] and in the data set with Mus musculus [14] was Active.
